Data: ChEMBL document CHEMBL1145922, “1,2-benzisoxazole phosphorodiamidates as novel anticancer prodrugs requiring bioreductive activation” (J Med Chem, 2003)

Tests used:
Assay type in all cases: functional
Homo sapiens = organism: Homo sapiens; assay: Percent formation of compound upon incubation of 15 for 60 minutes with human P450 reductase microsomes in hypoxic condition in presence of NADPH
Procedure, shortened: (§1)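 Human or rat P450 reductase microsomes at 1 mg/mL protein, substrate 0.25 mM and cofactor 0.5 mM; pCMBA 2 mM where stated. Anaerobic samples purged with nitrogen 15–20 min in septum-sealed vials. 60 min at 37 °C, stopped with ice-cold methanol. Ketone metabolite quantified by HPLC (C-18, methanol/water 50:50, UV 254 nm) as percent of equimolar substrate. Mean of two experiments.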

Rattus norvegicus [1] = organism: Rattus norvegicus; assay: Percent formation of compound upon incubation of 15 with phenobarbit-induced rat liver microsomal fraction in oxic condition in presence of SKF-525A at a concentration of 2 mM
Procedure, shortened: (§2)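 Phenobarbital-induced rat liver microsomes; inhibitors SKF-525A (in methanol) or pCMBA (in DMF) at 0–4 mM final. pCMBA preincubated 30 min before NADPH; SKF-525A incubated 15 min with microsomes and NADPH. Hypoxic samples nitrogen-purged. Substrate 2.5 mM added, 30 min at 37 °C. Ketone metabolite by HPLC at 254 nm as percent of substrate; % inhibition relative to no inhibitor. Mean of two experiments.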

Rattus norvegicus [2] = organism: Rattus norvegicus; assay: Percent formation of compound upon incubation of 15 with phenobarbit-induced rat liver microsomal fraction in oxic condition in presence of pCMBA at a concentration of 2 mM; procedure, shortened: as §2
Rattus norvegicus [3] = organism: Rattus norvegicus; assay: Percent formation of compound upon incubation of 15 with phenobarbit-induced rat liver microsomal fraction in oxic condition in presence of pCMBA at a concentration of 4 mM; procedure, shortened: as §2
Rattus norvegicus [4] = organism: Rattus norvegicus; assay: Percent inhibition of formation of compound upon incubation of 15 with phenobarbit-induced rat liver microsomal fraction in oxic condition in presence of SKF-525A at a concentration of 4 mM; procedure, shortened: as §2
Rattus norvegicus [5] = organism: Rattus norvegicus; assay: Tested for formation of compound upon incubation of compound 15 for 30 minutes with rat liver microsomal fractions in hypoxic condition in the absence of cofactor
Procedure, shortened: (§3)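 Phenobarbital-induced rat liver S-9, microsomal or cytosolic fraction with 5 mM cofactor (NADPH, NADH, benzaldehyde or 2-hydroxypyrimidine) or none. Substrate 2.5 mM final, added from methanol/water 50:50. Hypoxic vials purged with nitrogen 15–20 min. 30 min at 37 °C, quenched with ice-cold methanol. Ketone metabolite by HPLC at 254 nm as percent of equimolar substrate.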

Rattus norvegicus [6] = organism: Rattus norvegicus; assay: Tested for formation of compound upon incubation of compound 15 for 30 minutes with rat liver subcellular fractions in oxic condition in the presence of NADH
Procedure, shortened: (§4)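 Phenobarbital-induced rat liver S-9 fraction (2 mL) with 5 mM cofactor (NADPH, NADH, benzaldehyde or 2-hydroxypyrimidine), substrate 2.5 mM final, added in methanol/water 50:50; aerobic, 30 min at 37 °C. Quenched with ice-cold methanol, proteins spun down, supernatant analysed by reverse-phase C-18 HPLC, UV 254 nm; ketone metabolite given as percent of equimolar substrate; three experiments.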

Rattus norvegicus [7] = organism: Rattus norvegicus; assay: Percent formation of compound upon incubation of 15 with phenobarbit-induced rat liver microsomal fraction in hypoxic condition in presence of SKF-525A at a concentration of 1 mM; procedure, shortened: as §2
Rattus norvegicus [8] = organism: Rattus norvegicus; assay: Percent formation of compound upon incubation of 15 with phenobarbit-induced rat liver microsomal fraction in hypoxic condition in presence of SKF-525A at a concentration of 2 mM; procedure, shortened: as §2
Rattus norvegicus [9] = organism: Rattus norvegicus; assay: Tested for formation of compound upon incubation of compound 15 for 30 minutes with rat liver subcellular fractions in oxic condition in the presence of benzaldehyde; procedure, shortened: as §4
Rattus norvegicus [10] = organism: Rattus norvegicus; assay: Tested for formation of compound upon incubation of compound 15 for 30 minutes with uninduced rat liver S-9 fractions in hypoxic condition in the absence of cofactor
Procedure, shortened: (§5)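 Uninduced rat liver S-9 (22.5 mg/mL protein, 2 mL) with 5 mM NADPH or no cofactor, substrate 2.5 mM final; hypoxic samples nitrogen-purged 15–20 min in septum-sealed vials, else aerobic; 30 min at 37 °C. Methanol quench, centrifugation, C-18 HPLC with UV 254 nm; metabolite as percent of equimolar substrate. NADPH runs three experiments, no-cofactor runs two.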

Rattus norvegicus [11] = organism: Rattus norvegicus; assay: Tested for formation of compound upon incubation of compound 15 for 30 minutes with uninduced rat liver S-9 fractions in oxic condition in the absence of cofactor; procedure, shortened: as §5
Rattus norvegicus [12] = organism: Rattus norvegicus; assay: Tested for formation of compound upon incubation of compound 15 for 30 minutes with uninduced rat liver S-9 fractions in oxic condition in the presence of NADPH; procedure, shortened: as §5
Rattus norvegicus [13] = organism: Rattus norvegicus; assay: Percent formation of compound upon incubation of 15 for 60 minutes with rat P450 reductase microsomes in oxic condition in presence of NADPAH; procedure, shortened: as §1
Rattus norvegicus [14] = organism: Rattus norvegicus; assay: Percent formation of compound upon incubation of 15 with phenobarbit-induced rat liver microsomal fraction in hypoxic condition in presence of SKF-525A at a concentration of 0 mM; procedure, shortened: as §2
Rattus norvegicus [15] = organism: Rattus norvegicus; assay: Tested for formation of compound upon incubation of compound 15 for 30 minutes with rat liver microsomal fractions in oxic condition in the absence of cofactor; procedure, shortened: as §3
Rattus norvegicus [16] = organism: Rattus norvegicus; assay: Tested for formation of compound upon incubation of compound 15 for 30 minutes with rat liver microsomal fractions in oxic condition in the presence of NADPH; procedure, shortened: as §3
Rattus norvegicus [17] = organism: Rattus norvegicus; assay: Tested for formation of compound upon incubation of compound 15 for 30 minutes with rat liver subcellular fractions in hypoxic condition in the absence of cofactor; procedure, shortened: as §3
Rattus norvegicus [18] = organism: Rattus norvegicus; assay: Percent inhibition of formation of compound upon incubation of 15 with phenobarbit-induced rat liver microsomal fraction in hypoxic condition in presence of pCMBA at a concentration of 4 mM; procedure, shortened: as §2
Rattus norvegicus [19] = organism: Rattus norvegicus; assay: Percent inhibition of formation of compound upon incubation of 15 with phenobarbit-induced rat liver microsomal fraction in oxic condition in presence of pCMBA at a concentration of 1 mM; procedure, shortened: as §2
Rattus norvegicus [20] = organism: Rattus norvegicus; assay: Percent inhibition of formation of compound upon incubation of 15 with phenobarbit-induced rat liver microsomal fraction in oxic condition in presence of pCMBA at a concentration of 4 mM; procedure, shortened: as §2
Rattus norvegicus [21] = organism: Rattus norvegicus; assay: Percent inhibition of formation of compound upon incubation of 15 with phenobarbit-induced rat liver microsomal fraction in hypoxic condition in presence of SKF-525A at a concentration of 0 mM; procedure, shortened: as §2
Rattus norvegicus [22] = organism: Rattus norvegicus; assay: Percent inhibition of formation of compound upon incubation of 15 with phenobarbit-induced rat liver microsomal fraction in hypoxic condition in presence of SKF-525A at a concentration of 2 mM; procedure, shortened: as §2
Rattus norvegicus [23] = organism: Rattus norvegicus; assay: Percent inhibition of formation of compound upon incubation of 15 with phenobarbit-induced rat liver microsomal fraction in hypoxic condition in presence of SKF-525A at a concentration of 4 mM; procedure, shortened: as §2
Rattus norvegicus [24] = organism: Rattus norvegicus; assay: Percent inhibition of formation of compound upon incubation of 15 with phenobarbit-induced rat liver microsomal fraction in oxic condition in presence of SKF-525A at a concentration of 0 mM; procedure, shortened: as §2
Rattus norvegicus [25] = organism: Rattus norvegicus; assay: Percent inhibition of formation of compound upon incubation of 15 with phenobarbit-induced rat liver microsomal fraction in oxic condition in presence of SKF-525A at a concentration of 1 mM; procedure, shortened: as §2
Rattus norvegicus [26] = organism: Rattus norvegicus; assay: Percent formation of compound upon incubation of 15 for 60 minutes with rat P450 reductase microsomes in hypoxic condition in presence of NADPAH; procedure, shortened: as §1
Rattus norvegicus [27] = organism: Rattus norvegicus; assay: Percent formation of compound upon incubation of 15 with phenobarbit-induced rat liver microsomal fraction in hypoxic condition in presence of SKF-525A at a concentration of 4 mM; procedure, shortened: as §2

## CCC(=O)c1ccccc1O
Homo sapiens
  Formation: 1.7%
Rattus norvegicus [1]
  Formation: 38.5%
Rattus norvegicus [2]
  Formation: 0.5%
Rattus norvegicus [3]
  Formation: 0.7%
Rattus norvegicus [4]
  inhibition: 40%
Rattus norvegicus [5]
  Formation: 0.4%
Rattus norvegicus [6]
  Formation: 14.8%
Rattus norvegicus [7]
  Formation: 54.6%
Rattus norvegicus [8]
  Formation: 50.3%
Rattus norvegicus [9]
  Formation: 0.7%
Rattus norvegicus [10]
  Formation: 0.9%
Rattus norvegicus [11]
  Formation: 1.6%
Rattus norvegicus [12]
  Formation: 9.1%
Rattus norvegicus [13]
  Formation: 1.5%
Rattus norvegicus [14]
  Formation: 70.8%
Rattus norvegicus [15]
  Formation: 0.6%
Rattus norvegicus [16]
  Formation: 73%
Rattus norvegicus [17]
  Formation: 2.2%
Rattus norvegicus [18]
  inhibition: 99%
Rattus norvegicus [19]
  inhibition: 99%
Rattus norvegicus [20]
  inhibition: 99%
Rattus norvegicus [21]
  inhibition: 0%
Rattus norvegicus [22]
  inhibition: 29%
Rattus norvegicus [23]
  inhibition: 36%
Rattus norvegicus [24]
  inhibition: 0%
Rattus norvegicus [25]
  inhibition: 18%
Rattus norvegicus [26]
  Formation: 1.7%
Rattus norvegicus [27]
  Formation: 45%
